# NTR1 ag: agonists of human NTR1, primary screen, imaging, U2OS cells, beta-arrestin-GFP, high content. AID 493036, 2011. NTR1-U2OS beta-arrestin-GFP spot imaging, agonist mode. activation, % at 20 µM. 330,000 compounds, 0.17% hits;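 active = activation at or above 40% of the spot to cytoplasm intensity ratio, with at least 20 cells analyzed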
# Target sequence (P30989 whole entry, looked up): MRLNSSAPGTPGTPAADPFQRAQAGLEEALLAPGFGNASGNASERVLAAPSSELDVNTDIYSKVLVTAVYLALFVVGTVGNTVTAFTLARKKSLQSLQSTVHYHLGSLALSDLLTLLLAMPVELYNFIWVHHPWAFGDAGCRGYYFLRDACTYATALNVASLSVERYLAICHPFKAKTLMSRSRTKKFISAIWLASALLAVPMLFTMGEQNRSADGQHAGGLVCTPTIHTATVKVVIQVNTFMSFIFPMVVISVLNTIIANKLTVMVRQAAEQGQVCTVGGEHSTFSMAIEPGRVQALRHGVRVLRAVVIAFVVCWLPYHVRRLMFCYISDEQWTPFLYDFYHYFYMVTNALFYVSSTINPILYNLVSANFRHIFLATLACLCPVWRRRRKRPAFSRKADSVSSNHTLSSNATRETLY
# SR-BI HDL uptake: inhibitors of SR-BI mediated HDL lipid uptake, primary screen, ldlA[mSR-BI] cells, fluorescence, single point. Scavenger receptor class B member 1 (Mus musculus), Q61009. inhibition, % at 12.5 µM. 320,000 compounds, 0.96% hits. ldlA[mSR-BI] CHO cells, DiI-HDL uptake fluorescence, 3 h;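 active = mean replicate inhibition of at least 70% and a set share of replicates each scoring 70 or more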
# V-ATPase pH: regulators of yeast V-ATPase proton pumping, primary screen, pHLuorin cytosolic pH fluorescence; 350,000 compounds, 0.37% hits; S. cerevisiae; response, % at 10 µM; in the data active = response mostly above about 7.3%, no sharp cut-off; inactive = mostly below about 5.4%; note: actives read high
# SR-BI uptake up: activators of SR-BI mediated DiI-HDL uptake, primary screen, ldlA[mSR-BI] CHO cells, DiI fluorescence | 3 h; 100 = double the neutral-control signal | activation, % at 12.5 µM | 320,000 compounds, 0.096% hits | AID 504775, 2011;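 active = mean replicate activation of at least 60% and every replicate at or above 60%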
#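 Material – SR-BI-overexpressing, LDLR-lacking CHO cells · Medium – BSA-supplemented, HEPES-buffered Ham's F12, pH 7.4 · Doses – single concentration · Times – compound with DiI-HDL co-incubation, 3 h at 37 °C · Measured by – bottom-read fluorescence, 550/595 nm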
# CaV13 ICDI inh: Disruptors of the CACNA1D IQ motif to Ca2+-dependent inactivation inhibitor domain association, primary screening, Förster resonance energy transfer in intact living …; HEK cells, CFP/YFP FRET ICDI-IQ, plate reader, 10 min; percent FRET-ratio fall versus neutral wells; inhibition, % at 12.3 µM; 340,000 compounds, 0.098% hits; AID 743397;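 active = mean replicate inhibition of at least 30% and at least 1% of replicates passing that level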
# Vif inh: HIV Vif self-association inhibitors, primary screen, imaging, HEK293T, single point; HEK293T cells, Vif self-association by quenched fluorescence, 24 h; inhibition, % at 7.49 µM; 340,000 compounds, 0.35% hits; AID 602346, 2012; in the data active = inhibition above about 50%, passing the limit was not always enough
# Hits are given with their value; n = inactive; x = no result given. Only some compounds are listed: those with a hit (about 1.7% of all), similar ones and a draw of the others.
SMILES,NTR1 ag,SR-BI HDL uptake,V-ATPase pH,SR-BI uptake up,CaV13 ICDI inh,Vif inh
Cc1ccc(NC(=O)/C=C/c2ccco2)nc1,n,n,n,n,n,51.4
CC1(Oc2ccccc2-c2ccno2)CCN(Cc2csc3ccccc23)C1 (stereo not given),x,x,x,x,n,n
Cc1nc2c3ccccc3nc(NNC(=O)CCC(=O)NCCN3CCN(c4ccccc4)CC3)n2n1,n,n,n,n,n,n
Cc1cc(NC(=O)NC2(C(F)(F)F)Oc3ccc(Cl)cc3O2)no1 (stereo not given),n,n,n,n,n,105
CCc1nc(SCC(=O)c2ccccc2)c2ccccc2n1,n,n,n,n,39.4,n
CCOc1cc(C(c2c(C)[nH][nH]c2=O)c2c(C)[nH][nH]c2=O)ccc1OCc1ccc([N+](=O)[O-])cc1,n,n,n,n,n,n
COc1cc(CN2CCc3ccc(NC(=O)CCc4ccccc4OC)cc3C2)ccc1O,n,70,n,n,n,n
COc1ccc(NC(=O)C(=O)c2cn(CC(=O)N3CCCC3)c3ccccc23)c(OC)c1,n,72,n,n,x,n
COc1cc(C(=O)COC(=O)c2cc([N+](=O)[O-])ccc2N2CCOCC2)ccc1OC(F)F,n,85,n,n,n,n
CC[C@]12c3[nH]c4ccc(Cl)cc4c3CCN1C(=O)[C@@H](CC(=O)NCc1ccc(OC)c(OC)c1)C[C@@H]2C(=O)N1CCN(C(=O)c2ccco2)CC1,n,78,n,n,n,n
C[C@@H]1CN([C@H](C)CO)C(=O)CCCn2cc(nn2)CO[C@H]1CN(C)C(=O)c1ccccc1,x,x,x,x,n,69.7
C1=C(c2ccccc2)Nc2ncnn2C1c1ccccc1 (stereo not given),n,n,n,n,n,n
CN1C(=O)CC(C(=O)Nc2ccccc2F)SC1=Nc1ccc2c(c1)OCO2 (stereo not given),n,73,n,n,n,n
N=c1cc(C2(O)CCCCC2)n2c(nc3ccccc32)s1,n,n,n,n,n,n
COc1ccc(C2=NC(C)(C)Cc3cc(OC)c(OC)cc32)cc1,n,n,n,n,n,n
COc1ccc2oc(/C=C/N(C)C)c(C(=O)c3ccc(Cl)cc3)c2c1,n,78,n,n,n,n
O=C(COC(=O)c1cc(Cl)ccc1[N+](=O)[O-])NC1CC1,n,n,n,n,n,56
COc1cc(/C=C(\C#N)c2nc3ccccc3[nH]2)ccc1OC(=O)c1ccco1,n,n,n,n,n,n
Fc1ccc(C(CCNCc2ccccn2)c2ccc(Cl)cc2)cc1 (stereo not given),n,n,n,n,x,n
COC(=O)[C@]12C[C@H](CC(=O)N3CCCCC3)C(=O)N(CCC3=CCCCC3)C1=C[C@H](COCc1ccccc1)O[C@@H]2C,x,x,x,x,n,x
CCC(CC)c1nnc(NC(=O)c2cccc(S(=O)(=O)N3CCc4ccccc43)c2)s1,n,n,n,n,n,n
O=S(=O)(c1ccc(F)cc1)N1CCC2(CC1)OCCN2S(=O)(=O)c1cccs1,n,n,n,n,n,n
O=C(C(=O)N1CCN(S(=O)(=O)c2ccccc2)CC1)c1cccc(C(F)(F)F)c1,x,x,x,x,n,x
Cc1cc(C)nc(NC(=NCCc2c[nH]c3ccccc23)NC(=O)Nc2ccccc2)n1,n,n,n,n,n,n
CN1CC(=O)N2C(c3cccc([N+](=O)[O-])c3)c3[nH]c4ccccc4c3C[C@H]2C1=O (stereo not given in full),n,80,n,n,n,n
CN1CCN(S(=O)C23CC4CC(CC(C4)C2)C3)CC1 (stereo not given),n,n,n,n,n,n
CCn1c(=O)c2cc(C(=O)NCCC(C)C)sc2c2ccccc21,n,n,n,n,n,n
COc1cc(C(=O)NNC(=O)Nc2ccc([N+](=O)[O-])cc2)cc(OC)c1OC,n,n,n,n,n,n

# Screening results as filed in PubChem BioAssay.
